Data set [1] is described as follows: Permeability of the compound at pH 7.4 PBS buffer at 100 uM measured upto 6 hrs by PAMPA-BBB assay. (In general: PAMPA measures passive passage across an artificial lipid membrane.)
Data set [2] in a line: Neurotoxicity against rat CGN cells assessed as cell viability at 25 uM incubated for 24 hrs by MTT assay. It counts as toxicity, cell-based. As to conditions: read-out: Activity. A digest of the protocol: (§1)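 Primary rat cerebellar granule neuron cultures were exposed for 24 h to 5, 25 or 50 μM. Viability was measured by MTT and expressed as percentage of untreated controls, as mean ± SE of at least three experiments, each run in triplicate.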

The nature of data set [3]: Neurotoxicity against rat CGN cells assessed as cell viability at 50 uM incubated for 24 hrs by MTT assay. It is filed as toxicity, cell-based. The settings on record: read-out: Activity. A digest of the protocol: as §1
In general terms: Formazan colour is commonly taken as a measure of viable cells.

Data set [4] deals with N9. Nature of the data set: Immunomodulatory activity in mouse N9 cells assessed as reduction in LPS-induced iNOS expression at 5 to 25 uM incubated for 24 hrs by Western blot analysis. It counts as functional, cell-based. A digest of the protocol: (§2)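 N9 mouse microglial cells stimulated with LPS (100 ng/mL) and treated at 5 and 25 μM. iNOS and MRC1 levels were read by Western blot with GAPDH as loading control. Densitometry is expressed as percentage of LPS-only cells, as mean ± SE of three independent experiments.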

The subject of data set [5] is N9. Nature of the data set: Immunomodulatory activity in mouse N9 cells assessed as increase in LPS-induced MRC1 expression at 5 to 25 uM incubated for 24 hrs by Western blot analysis. It counts as functional, cell-based. A digest of the protocol:
as §2
(A western blot detects proteins with antibodies after separation by electrophoresis.)

The species entered for data set [6] is Rattus norvegicus. Nature of the data set: Neuroprotective activity against low serum/K+ deprivation-induced toxicity in rat CGN cells assessed as increase in cell viability at 5 to 25 uM pre-treated for 6 hrs followed by 24 hrs co-treatment with serum/K+ starvation and measured after 24 hrs by MTT assay. It counts as functional, cell-based. A digest of the protocol:
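Primary rat cerebellar granule neurons were pretreated for 6 h, then cotreated for 24 h under low-serum and K+ deprivation to induce death. Viability was compared with control and deprivation-only conditions, with tacrine as reference compound.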

Data set [7] concerns the target Histone deacetylase 1 (Homo sapiens, UniProt Q13547). Nature of the data set: Inhibition of human recombinant HDAC1 at 10 uM using ZMAL (Z-(Ac)Lys-AMC fluorogenic substrate incubated for 90 mins by fluorescence method.
The target in data set [8] is T1, Protein deacetylase HDAC6 (Homo sapiens) (UniProt Q9UBN7).
T1 sequence (whole entry): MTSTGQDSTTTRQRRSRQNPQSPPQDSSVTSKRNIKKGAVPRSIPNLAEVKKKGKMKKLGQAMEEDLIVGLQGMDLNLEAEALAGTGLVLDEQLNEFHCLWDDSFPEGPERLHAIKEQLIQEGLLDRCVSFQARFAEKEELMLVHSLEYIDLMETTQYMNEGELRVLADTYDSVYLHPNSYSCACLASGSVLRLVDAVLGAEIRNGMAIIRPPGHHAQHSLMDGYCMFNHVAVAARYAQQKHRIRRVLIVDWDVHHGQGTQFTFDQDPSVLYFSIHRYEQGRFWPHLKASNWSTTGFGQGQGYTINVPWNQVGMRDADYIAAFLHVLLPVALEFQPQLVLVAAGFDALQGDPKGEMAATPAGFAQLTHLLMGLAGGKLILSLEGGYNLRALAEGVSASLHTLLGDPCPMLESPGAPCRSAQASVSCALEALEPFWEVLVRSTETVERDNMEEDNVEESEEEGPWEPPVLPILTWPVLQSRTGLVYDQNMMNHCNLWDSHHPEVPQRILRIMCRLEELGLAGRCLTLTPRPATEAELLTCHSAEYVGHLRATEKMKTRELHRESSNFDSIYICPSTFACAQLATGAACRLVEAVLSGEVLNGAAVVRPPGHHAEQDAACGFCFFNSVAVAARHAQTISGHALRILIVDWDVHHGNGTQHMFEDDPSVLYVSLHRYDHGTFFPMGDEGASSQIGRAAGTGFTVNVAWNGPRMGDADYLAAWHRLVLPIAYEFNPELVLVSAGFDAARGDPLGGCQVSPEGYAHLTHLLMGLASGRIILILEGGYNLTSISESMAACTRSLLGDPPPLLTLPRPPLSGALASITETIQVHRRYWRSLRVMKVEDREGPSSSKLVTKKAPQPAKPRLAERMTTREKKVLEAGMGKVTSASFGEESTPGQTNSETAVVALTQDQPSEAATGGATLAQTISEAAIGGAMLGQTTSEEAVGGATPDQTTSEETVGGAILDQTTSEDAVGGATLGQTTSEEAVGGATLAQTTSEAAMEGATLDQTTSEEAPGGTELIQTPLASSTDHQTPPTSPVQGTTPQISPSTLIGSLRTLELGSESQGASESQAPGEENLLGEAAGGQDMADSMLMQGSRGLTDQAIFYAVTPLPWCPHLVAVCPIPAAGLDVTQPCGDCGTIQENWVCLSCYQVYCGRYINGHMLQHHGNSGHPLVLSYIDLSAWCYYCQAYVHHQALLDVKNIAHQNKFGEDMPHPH
Put plainly: Inhibition of human recombinant HDAC6 at 10 uM using ZMAL (Z-(Ac)Lys-AMC fluorogenic substrate incubated for 90 mins by fluorescence method.

Calls of active or inactive are those of the source. The rule behind the calls is not given here.

Sequence of Histone deacetylase 1 (Q13547 whole entry): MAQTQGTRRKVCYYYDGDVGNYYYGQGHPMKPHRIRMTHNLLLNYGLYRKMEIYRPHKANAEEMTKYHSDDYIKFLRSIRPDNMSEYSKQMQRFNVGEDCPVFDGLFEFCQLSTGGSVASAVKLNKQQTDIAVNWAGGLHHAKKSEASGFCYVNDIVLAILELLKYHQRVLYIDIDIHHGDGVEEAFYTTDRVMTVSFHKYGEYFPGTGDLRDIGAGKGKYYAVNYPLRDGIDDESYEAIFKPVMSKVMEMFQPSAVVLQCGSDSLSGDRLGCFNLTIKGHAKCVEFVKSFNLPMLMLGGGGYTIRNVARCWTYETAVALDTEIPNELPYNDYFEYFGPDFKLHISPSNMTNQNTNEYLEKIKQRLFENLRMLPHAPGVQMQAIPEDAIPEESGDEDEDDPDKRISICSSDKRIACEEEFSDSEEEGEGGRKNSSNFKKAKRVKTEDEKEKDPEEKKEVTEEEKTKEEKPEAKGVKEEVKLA

On to `CN(C)CCCN1c2ccccc2Sc2ccc(Cl)cc21` [CHLORPROMAZINE], for which the Papp (commonly the rate of passage across a membrane or cell layer, normalised by area and donor concentration) at 6 h, 100 µM in data set [1] was determined as 5.1 ×10⁻⁶ cm/s. `Nc1c2c(nc3ccccc13)CCCC2` [TACRINE] returned a Papp at 6 h, 100 µM in data set [1] of 3.75 ×10⁻⁶ cm/s. Regarding `O=C(CCCCCCC(=O)Nc1ccccc1)NO` [VORINOSTAT], in data set [2], the viability at 24 h, 25 µM amounted to 70%. Besides, the viability at 24 h, 50 µM in data set [3] amounted to 52%. Also, in data set [4], the outcome was Active. Besides, the result in data set [5] and in data set [6] was inactive. For `CO/N=C(\C(=O)N[C@@H]1C(=O)N2C(C(=O)O)=C(COC(N)=O)CS[C@H]12)c1ccco1` [CEFUROXIME], the Papp at 6 h, 100 µM in data set [1] came to 2.7 ×10⁻⁶ cm/s. As to `CCCCCCCCCCCCCCCc1cccc(O)c1`, the Papp at 6 h, 100 µM in data set [1] was determined as 3.1 ×10⁻⁶ cm/s.

Turning to `COc1cccc(CCCCCCCC(=O)O)c1`, the inhibition in data set [7] and in data set [8] was below 15% each time.

Values taken from ChEMBL document CHEMBL4433221, “Novel Sustainable-by-Design HDAC Inhibitors for the Treatment of Alzheimer's Disease” (ACS Med Chem Lett, 2019).
